Assay [1] deals with T1, Serine/threonine-protein kinase 4 (Homo sapiens) (UniProt Q13043).
T1 sequence (whole entry): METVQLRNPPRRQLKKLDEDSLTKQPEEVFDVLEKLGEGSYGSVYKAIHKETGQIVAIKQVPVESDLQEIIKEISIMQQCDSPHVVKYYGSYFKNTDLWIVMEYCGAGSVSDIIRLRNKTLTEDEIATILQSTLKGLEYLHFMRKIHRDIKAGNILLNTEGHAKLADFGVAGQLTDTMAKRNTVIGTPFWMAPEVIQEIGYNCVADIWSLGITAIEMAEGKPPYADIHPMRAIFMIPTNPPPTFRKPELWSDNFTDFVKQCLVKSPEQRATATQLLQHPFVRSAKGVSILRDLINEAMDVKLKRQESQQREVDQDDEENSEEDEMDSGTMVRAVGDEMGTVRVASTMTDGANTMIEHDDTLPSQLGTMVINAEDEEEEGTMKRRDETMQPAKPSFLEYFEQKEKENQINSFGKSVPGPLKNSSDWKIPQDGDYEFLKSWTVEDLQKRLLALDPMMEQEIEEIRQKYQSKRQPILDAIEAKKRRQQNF
The assay can be described thus: Competitive binding affinity to STK4 (unknown origin) at 10 uM in presence of ATP relative to control.

For assay [2], the target named is Mitogen-activated protein kinase kinase kinase 11 (Homo sapiens) (UniProt Q16584). The assay can be described thus: Competitive binding affinity to MLK3 (unknown origin) at 10 uM in presence of ATP relative to control.
Sequence of Mitogen-activated protein kinase kinase kinase 11 (Homo sapiens) (Q16584 whole entry, looked up): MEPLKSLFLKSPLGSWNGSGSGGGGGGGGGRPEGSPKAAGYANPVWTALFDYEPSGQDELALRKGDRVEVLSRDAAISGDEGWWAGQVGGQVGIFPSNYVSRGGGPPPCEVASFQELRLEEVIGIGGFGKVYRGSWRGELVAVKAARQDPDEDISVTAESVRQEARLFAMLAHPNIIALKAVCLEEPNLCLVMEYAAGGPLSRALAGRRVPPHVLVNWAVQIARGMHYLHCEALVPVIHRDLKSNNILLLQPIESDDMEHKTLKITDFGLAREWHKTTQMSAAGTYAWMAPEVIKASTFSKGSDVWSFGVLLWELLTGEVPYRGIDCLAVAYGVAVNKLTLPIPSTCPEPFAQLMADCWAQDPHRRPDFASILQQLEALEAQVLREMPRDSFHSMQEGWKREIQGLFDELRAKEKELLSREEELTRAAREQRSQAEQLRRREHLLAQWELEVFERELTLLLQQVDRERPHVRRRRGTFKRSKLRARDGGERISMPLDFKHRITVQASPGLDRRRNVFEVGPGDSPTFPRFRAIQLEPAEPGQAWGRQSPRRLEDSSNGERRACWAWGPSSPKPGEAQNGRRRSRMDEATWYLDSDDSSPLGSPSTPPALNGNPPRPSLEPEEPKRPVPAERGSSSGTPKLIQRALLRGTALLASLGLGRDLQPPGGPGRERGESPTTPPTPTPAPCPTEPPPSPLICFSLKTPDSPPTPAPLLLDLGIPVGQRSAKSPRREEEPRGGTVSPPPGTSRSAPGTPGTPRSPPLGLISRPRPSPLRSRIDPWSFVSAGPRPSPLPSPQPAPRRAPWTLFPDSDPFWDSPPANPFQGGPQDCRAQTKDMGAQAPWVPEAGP
The target of assay [3] is T2, MAP kinase-activated protein kinase 5 (Homo sapiens) (UniProt Q8IW41).
T2 sequence (whole entry): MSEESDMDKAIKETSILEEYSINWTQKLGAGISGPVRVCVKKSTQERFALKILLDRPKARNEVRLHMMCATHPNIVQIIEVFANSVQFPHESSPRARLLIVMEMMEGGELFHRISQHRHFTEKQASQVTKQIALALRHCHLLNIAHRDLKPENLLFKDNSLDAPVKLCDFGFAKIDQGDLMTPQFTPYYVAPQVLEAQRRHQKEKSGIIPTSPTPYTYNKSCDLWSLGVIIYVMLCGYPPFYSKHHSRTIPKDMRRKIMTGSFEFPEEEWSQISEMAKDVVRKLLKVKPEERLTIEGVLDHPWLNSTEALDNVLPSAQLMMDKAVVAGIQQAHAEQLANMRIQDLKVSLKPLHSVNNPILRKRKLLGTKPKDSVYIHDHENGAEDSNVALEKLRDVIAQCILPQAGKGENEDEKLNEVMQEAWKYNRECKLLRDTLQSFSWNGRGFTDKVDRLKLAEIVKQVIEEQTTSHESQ
The assay can be described thus: Competitive binding affinity to MAPKAPK5 (unknown origin) at 10 uM in presence of ATP relative to control.

For assay [4], the target named is MAP kinase-activated protein kinase 2 (Homo sapiens) (UniProt P49137). The assay can be described thus: Competitive binding affinity to MAPKAPK2 (unknown origin) at 10 uM in presence of ATP relative to control.
Sequence of MAP kinase-activated protein kinase 2 (Homo sapiens) (P49137 whole entry, looked up): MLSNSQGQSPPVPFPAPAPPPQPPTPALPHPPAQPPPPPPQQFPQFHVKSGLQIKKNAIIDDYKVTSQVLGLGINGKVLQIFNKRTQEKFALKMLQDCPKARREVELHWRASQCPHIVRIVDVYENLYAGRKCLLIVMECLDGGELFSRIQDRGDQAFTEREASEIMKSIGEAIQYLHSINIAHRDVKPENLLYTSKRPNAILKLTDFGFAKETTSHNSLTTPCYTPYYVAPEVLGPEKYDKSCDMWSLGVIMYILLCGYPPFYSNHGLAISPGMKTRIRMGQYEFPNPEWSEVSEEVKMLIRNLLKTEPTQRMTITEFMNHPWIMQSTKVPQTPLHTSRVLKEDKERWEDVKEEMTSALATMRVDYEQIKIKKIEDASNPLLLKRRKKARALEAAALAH
The test system of assay [5] is Tyrosine-protein kinase ABL1 (Homo sapiens), P00519 [E255K]. The assay can be described thus: Competitive binding affinity to ABL1 E255K mutant (unknown origin) at 10 uM in presence of ATP relative to control.
Sequence of Tyrosine-protein kinase ABL1 (Homo sapiens), P00519 [E255K] (P00519 whole entry E255K): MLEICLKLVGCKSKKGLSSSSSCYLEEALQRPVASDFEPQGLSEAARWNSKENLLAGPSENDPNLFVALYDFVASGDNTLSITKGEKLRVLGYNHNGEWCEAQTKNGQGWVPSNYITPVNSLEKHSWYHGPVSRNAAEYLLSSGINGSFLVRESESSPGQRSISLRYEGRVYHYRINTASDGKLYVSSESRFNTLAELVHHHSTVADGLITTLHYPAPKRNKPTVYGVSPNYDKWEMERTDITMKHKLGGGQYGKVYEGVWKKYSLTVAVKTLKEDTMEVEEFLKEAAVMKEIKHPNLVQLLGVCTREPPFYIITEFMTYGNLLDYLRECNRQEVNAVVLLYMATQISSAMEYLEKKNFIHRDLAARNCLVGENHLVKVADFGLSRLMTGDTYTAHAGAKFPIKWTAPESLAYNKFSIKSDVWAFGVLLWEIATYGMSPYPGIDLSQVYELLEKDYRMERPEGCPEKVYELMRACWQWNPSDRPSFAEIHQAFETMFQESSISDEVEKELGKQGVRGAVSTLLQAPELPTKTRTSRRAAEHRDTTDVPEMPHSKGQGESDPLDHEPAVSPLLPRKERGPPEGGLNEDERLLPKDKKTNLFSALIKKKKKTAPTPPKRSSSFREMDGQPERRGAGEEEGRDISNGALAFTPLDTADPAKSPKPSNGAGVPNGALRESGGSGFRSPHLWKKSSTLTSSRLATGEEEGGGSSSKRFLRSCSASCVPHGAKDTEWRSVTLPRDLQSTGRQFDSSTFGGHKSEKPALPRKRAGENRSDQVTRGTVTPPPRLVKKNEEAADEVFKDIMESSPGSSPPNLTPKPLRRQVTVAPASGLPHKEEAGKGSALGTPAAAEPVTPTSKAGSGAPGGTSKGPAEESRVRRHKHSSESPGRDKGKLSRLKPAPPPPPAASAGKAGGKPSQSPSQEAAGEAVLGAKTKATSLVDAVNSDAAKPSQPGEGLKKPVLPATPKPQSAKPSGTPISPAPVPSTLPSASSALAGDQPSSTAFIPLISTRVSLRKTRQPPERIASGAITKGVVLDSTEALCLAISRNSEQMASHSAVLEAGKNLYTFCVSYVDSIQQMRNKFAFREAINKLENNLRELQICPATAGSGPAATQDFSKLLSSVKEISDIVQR
The target of assay [6] is T3, cGMP-dependent protein kinase 2 (Homo sapiens) (UniProt Q13237).
T3 sequence (whole entry): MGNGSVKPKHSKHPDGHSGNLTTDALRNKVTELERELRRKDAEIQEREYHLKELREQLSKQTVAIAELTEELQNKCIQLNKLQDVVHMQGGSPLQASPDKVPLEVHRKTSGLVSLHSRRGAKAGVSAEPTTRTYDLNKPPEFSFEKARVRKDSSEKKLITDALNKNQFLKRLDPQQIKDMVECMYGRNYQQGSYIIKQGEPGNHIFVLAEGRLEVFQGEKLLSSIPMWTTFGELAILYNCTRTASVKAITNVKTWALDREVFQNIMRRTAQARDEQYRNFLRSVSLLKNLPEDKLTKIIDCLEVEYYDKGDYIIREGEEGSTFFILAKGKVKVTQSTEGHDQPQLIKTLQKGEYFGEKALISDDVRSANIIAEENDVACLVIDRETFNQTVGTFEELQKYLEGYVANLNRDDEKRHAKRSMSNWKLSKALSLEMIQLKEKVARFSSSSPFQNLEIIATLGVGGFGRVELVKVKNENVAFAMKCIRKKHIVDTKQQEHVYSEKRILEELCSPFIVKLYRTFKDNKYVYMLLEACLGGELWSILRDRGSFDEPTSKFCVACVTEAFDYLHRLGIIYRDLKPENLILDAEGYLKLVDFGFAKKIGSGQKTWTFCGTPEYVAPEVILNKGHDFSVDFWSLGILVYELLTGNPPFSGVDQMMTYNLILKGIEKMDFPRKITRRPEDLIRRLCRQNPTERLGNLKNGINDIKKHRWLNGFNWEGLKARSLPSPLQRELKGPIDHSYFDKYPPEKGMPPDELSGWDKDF
Nature of the assay: Competitive binding affinity to PRKG2 (unknown origin) at 10 uM in presence of ATP relative to control.

The target of assay [7] is Cyclin-dependent kinase 14 (Homo sapiens) (UniProt O94921). Nature of the assay: Competitive binding affinity to PFTK1 (unknown origin) at 10 uM in presence of ATP relative to control.
Sequence of Cyclin-dependent kinase 14 (Homo sapiens) (O94921 whole entry): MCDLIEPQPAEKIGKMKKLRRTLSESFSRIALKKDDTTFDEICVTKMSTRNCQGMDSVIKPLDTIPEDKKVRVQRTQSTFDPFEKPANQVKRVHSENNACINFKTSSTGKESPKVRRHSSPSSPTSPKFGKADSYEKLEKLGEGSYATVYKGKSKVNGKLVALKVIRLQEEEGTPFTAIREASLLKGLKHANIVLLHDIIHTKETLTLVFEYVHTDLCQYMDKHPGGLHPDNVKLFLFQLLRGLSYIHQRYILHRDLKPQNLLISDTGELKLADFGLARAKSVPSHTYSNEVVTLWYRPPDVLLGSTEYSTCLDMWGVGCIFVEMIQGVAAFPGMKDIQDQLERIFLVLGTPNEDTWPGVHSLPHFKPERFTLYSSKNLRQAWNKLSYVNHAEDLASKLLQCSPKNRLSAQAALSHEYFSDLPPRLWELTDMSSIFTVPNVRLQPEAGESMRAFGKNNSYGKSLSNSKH
In assay [8] the target is Cyclin-dependent kinase 17 (Homo sapiens) (UniProt Q00537). Nature of the assay: Competitive binding affinity to PCTK2 (unknown origin) at 10 uM in presence of ATP relative to control.
Sequence of Cyclin-dependent kinase 17 (Homo sapiens) (Q00537 whole entry, looked up): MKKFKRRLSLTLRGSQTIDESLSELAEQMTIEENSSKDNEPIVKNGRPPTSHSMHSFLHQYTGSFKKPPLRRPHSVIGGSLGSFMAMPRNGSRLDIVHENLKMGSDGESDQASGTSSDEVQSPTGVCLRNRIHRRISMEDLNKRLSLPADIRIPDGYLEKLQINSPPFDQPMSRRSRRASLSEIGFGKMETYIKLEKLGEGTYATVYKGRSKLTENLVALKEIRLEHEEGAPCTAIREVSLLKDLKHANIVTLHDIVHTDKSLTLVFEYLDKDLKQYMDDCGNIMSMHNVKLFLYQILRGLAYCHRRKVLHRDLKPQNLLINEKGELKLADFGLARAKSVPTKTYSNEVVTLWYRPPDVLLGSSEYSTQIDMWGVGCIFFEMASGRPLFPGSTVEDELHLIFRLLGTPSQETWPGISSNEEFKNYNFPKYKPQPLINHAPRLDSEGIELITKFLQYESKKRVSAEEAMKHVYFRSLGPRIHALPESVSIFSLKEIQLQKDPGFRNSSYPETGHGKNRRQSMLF
Assay [9] concerns the target Serine/threonine-protein kinase 38-like (Homo sapiens) (UniProt Q9Y2H1). The assay can be described thus: Competitive binding affinity to NDR2 (unknown origin) at 10 uM in presence of ATP relative to control. In a few lines: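 In vitro ATP-site competition binding assay across a diverse panel of 128 kinases, with compound tested at a single concentration. Kinase selectivity scores (S15) were calculated from the panel profiles.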

Data on six compounds can be found in ChEMBL document CHEMBL2424622, “Development of amino-pyrimidine inhibitors of c-Jun N-terminal kinase (JNK): kinase profiling guided optimization of a 1,2,3-benzotriazole lead” (Bioorg Med Chem Lett, 2013).

Sequence of Serine/threonine-protein kinase 38-like (Homo sapiens) (Q9Y2H1 2-464 limits assumed): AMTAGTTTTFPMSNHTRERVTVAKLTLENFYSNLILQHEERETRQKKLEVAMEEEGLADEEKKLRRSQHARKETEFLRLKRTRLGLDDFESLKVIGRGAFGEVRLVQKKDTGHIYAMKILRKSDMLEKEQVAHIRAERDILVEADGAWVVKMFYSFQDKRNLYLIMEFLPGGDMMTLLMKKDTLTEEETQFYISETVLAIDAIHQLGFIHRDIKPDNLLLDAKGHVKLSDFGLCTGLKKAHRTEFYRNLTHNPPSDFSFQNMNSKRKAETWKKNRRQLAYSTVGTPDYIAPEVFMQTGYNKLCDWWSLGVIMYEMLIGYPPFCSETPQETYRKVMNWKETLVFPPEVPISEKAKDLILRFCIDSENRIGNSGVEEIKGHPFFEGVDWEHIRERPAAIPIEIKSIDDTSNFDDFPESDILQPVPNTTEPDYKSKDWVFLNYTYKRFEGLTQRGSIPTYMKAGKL

For `O=C([C@H]1CC[C@H](Nc2nccc(-n3nnc4ccccc43)n2)CC1)N1CCOCC1`, the inhibition – broadly, how much of the control response was suppressed – in assay [1] was less than 50%.

As for `O[C@H]1CC[C@H](Nc2nccc(-n3ccc4ccccc43)n2)CC1`, the inhibition in [2], in [3], in [4], in assay [5], in assay [6] and in [7] was less than 50% each time. Also, the inhibition is 73% in assay [8] and less than 50% in [9].

With `O[C@H]1CC[C@H](Nc2nccc(-n3ncc4ccccc43)n2)CC1`, the inhibition in [2], in assay [3], in assay [4], in [5], in assay [6] and in assay [7] was less than 50% each time. For the same compound, the results for the inhibition in assay [8] and in [9] were 78% and less than 50%, respectively.

Regarding `O[C@H]1CC[C@H](Nc2nccc(-c3n[nH]c4ccccc34)n2)CC1`, the inhibition in assay [2] was 88%; in [5], less than 50%; in [6], less than 50%; in [9], 72%; in assay [1], less than 50%.

As for `N[C@H]1CC[C@H](Nc2nccc(-n3nnc4ccccc43)n2)CC1`, in assay [1], the inhibition is less than 50%.

With `O[C@H]1CC[C@H](Nc2nccc(-n3nnc4ccccc43)n2)CC1`, the inhibition in assay [2] was less than 50%; in assay [3], less than 50%; in assay [4], less than 50%; in assay [5], less than 50%; in assay [6], less than 50%; in assay [7], 79%. Further, the inhibition is 88% in assay [8] and less than 50% in assay [9].
